Test results from paper PMC3629956 (Molecular imaging and biology : MIB : the official …, 2012).
Where a SMILES comes first, the peptide text is derived from it. Bridges are numbered along the chain shown (N, C = ends). The star is where a group is joined. DOTA = O=C(O)CN1CCN(CC(=O)O)CCN(CC(=O)*)CCN(CC(=O)O)CC1

Assays:
[1] = format: physicochemical; details: pH 7.4
Probe stability in PBS = format: physicochemical; details: PBS pH 7.4, 37°C, 3.7 MBq in 0.5 mL, HPLC
Outline: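 Radiolabeled peptide (3.7 MBq) was added to 0.5 mL PBS and held at 37°C for 1, 6 and 24 h. At each time an aliquot was taken and radiochemical purity was measured by radio-HPLC on a C18 reversed-phase column, with UV at 214/254 nm. Results are given as % intact tracer.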

[2] = test system: U87MG human glioblastoma cells; experiment: Cell efflux; format: cell-based; details: after 2 h efflux incubation
Outline: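 Cells seeded at 2.5×10^5/well 24 h ahead, then loaded with 370 kBq/well radiotracer for 2 h at 37°C to allow internalization. After two PBS washes, cells were kept in culture medium for 15, 30, 60 and 120 min, washed three times with PBS and detached with 0.25% trypsin/0.02% EDTA. Cell-bound activity was gamma counted and expressed as % of added dose after decay correction. Two experiments, triplicate wells.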

in vivo = details: female, athymic nude, mouse, 7.4 MBq, total radioactivity

SMILES: NCCCC[C@@H]1NC(=O)[C@@H]2CCCN2C(=O)[C@H](CC(N)=O)NC(=O)[C@H](CO)NC(=O)[C@H](CC(N)=O)NC(=O)CNC(=O)[C@@H](NC(=O)CN2CCN(CC(=O)O)CCN(CC(=O)O)CCN(CC(=O)O)CC2)CSSC[C@@H](C(N)=O)NC(=O)[C@H](CO)NC1=O [^64Cu-DOTA-GX1, metal not drawn] ({DOTA}-CGNSNPKSC-NH2; disulfide 1-9; N-terminus and C-terminus assumed)
- octanol/water partition coefficient (log P) [1]: −2.42±0.003
- percentage of intact tracer in PBS (Probe stability in PBS; 6 h incubation): more than 95%
- percentage of intact tracer in PBS (Probe stability in PBS; 24 h incubation): more than 91%
- radioactivity still associated with the cells [2]: 76%
- tissue uptake at 24 h (in vivo; U87MG tumor uptake (biodistribution)): 6.46 ± 0.29 %ID/g
- tissue uptake at 24 h (in vivo; liver uptake (biodistribution)): 5.03 ± 0.14 %ID/g
